In the library only some 1.7% were active in any assay of this set; here they are far more common.
STEP block: blocks human striatal-enriched tyrosine phosphatase | recombinant STEP, OMFP fluorogenic substrate, fluorescence | inhibition, % at 20 µM | 360,000 compounds, 0.25% hits;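 active = inhibition at 20 µM, scaled per plate between control wells, above about 37%, limit read from the data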
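material = STEP tyrosine phosphatase | reagent = fluorogenic phosphatase substrate OMFP at 25 µM final | doses = single compound dose of 20 µM, 1% DMSO final | schedule = 20 min reaction, room temperature, in the dark | measured by = fluorescence, 480/540 nm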
DNMT1 inh: DNMT1 (human) enzyme inhibition | inhibition (reported as % activation of signal), % at 10 µM | P26358 | 360,000 compounds, 0.83% hits | DNMT1 molecular beacon, Hinp1I cleavage, fluorescence; in the data active = inhibition above about 50%
SUMO1 PPI mod: SUMO1-SIM interaction modulation | P63165 | SUMO1 binding to a labelled peptide, TR-FRET, 1 h | inhibition, % at 20 µM | 360,000 compounds, 0.33% hits; in the data active = inhibition above about 37%
Target sequence (P63165 whole entry, looked up): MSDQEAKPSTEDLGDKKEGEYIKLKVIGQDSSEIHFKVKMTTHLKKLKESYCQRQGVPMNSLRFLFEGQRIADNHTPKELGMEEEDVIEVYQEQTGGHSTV
Casp6 inh: blocks human caspase-6 cleavage activity. P55212. purified caspase-6, Z-VEID-R110 cleavage fluorescence. inhibition, % at 12.5 µM. 350,000 compounds, 0.53% hits. AID 686996;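 active = mean inhibition across replicates at least about 35%, with every replicate also reaching that limit, limit read from the data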
LMPTP inh: LMPTP (human) inhibition; AID 651560; recombinant LMPTP-A, OMFP fluorogenic substrate, fluorescence intensity; 360,000 compounds, 0.22% hits; inhibition, % at 20 µM;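 active = compounds that cut the enzyme signal by at least half of the control window in the single-dose screen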
Target sequence (P24666 whole entry, looked up): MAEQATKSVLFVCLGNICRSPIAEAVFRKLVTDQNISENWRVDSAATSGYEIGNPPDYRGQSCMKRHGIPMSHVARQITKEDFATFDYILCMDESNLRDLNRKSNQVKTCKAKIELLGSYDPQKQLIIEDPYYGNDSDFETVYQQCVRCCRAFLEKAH
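Test system – LMPTP-A enzyme · Amount – LMPTP-A at 0.625 nM final in the reaction · Buffer or medium – Bis-Tris pH 6.0, DTT, detergent · Reagent – OMFP 400 µM · Doses – single 20 µM dose · Schedule – reaction 50 min, room temperature, dark · Detection – fluorescence intensity of OMFP turnover product · Evaluation – percent inhibition versus substrate-only and uninhibited controls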
Scp1 inh: inhibitors of human Scp-1 phosphatase; Recombinant Scp1, phosphopeptide, malachite green phosphate absorbance; inhibition, % at 20 µM; 340,000 compounds, 0.88% hits; AID 493091;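 active = inhibition above about 50% at 20 µM, limit read from the data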
Target sequence (Q9GZU7 76-261 limits assumed): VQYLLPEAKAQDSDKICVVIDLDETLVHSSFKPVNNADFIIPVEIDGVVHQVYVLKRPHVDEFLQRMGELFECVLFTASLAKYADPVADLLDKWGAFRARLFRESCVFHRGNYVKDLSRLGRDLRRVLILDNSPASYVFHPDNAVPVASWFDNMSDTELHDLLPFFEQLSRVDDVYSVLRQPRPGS
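System: SCP-1 catalytic domain; Reagent: Phospho 17-mer peptide substrate; Doses: one concentration, 20 µM, with 1.0% DMSO; Incubation: 45 min room-temperature reaction, 5 min colour, 30 min stabiliser; Signal: Phosphate-binding colour reagent, absorbance read at 630 nm.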
Scp-1 conf: confirmation of human Scp-1 phosphatase inhibitors. shares compounds with Scp1 inh. recombinant SCP-1 catalytic domain, phosphate release, malachite green absorbance. inhibition, % at 20 µM. 2,500 compounds, 61% hits. AID 540281
Scp-1 MG ctr: colorimetric interference in Scp-1 counter-screen; AID 540313; 2,500 tested, under 10 active; shares compounds with Scp1 inh; Colorimetric interference counterscreen, malachite green absorbance 630 nm; apparent inhibition (interference), % at 20 µM;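 note: compounds added after enzyme reaction finished so only phosphate colour detection is probed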
Scp-1 Tm shift: binds human Scp-1, shifting its melting temperature; shares compounds with Scp1 inh; Recombinant SCP1, Sypro Orange thermal shift Tm; thermal shift relative to vanadate control, % at 40 µM; 1,500 compounds, 25% hits; AID 540329;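 active = substances whose mean melting-temperature shift, as a percentage of the reference inhibitor's shift, reaches about 5.3%, limit read from the data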
DNMT1 inh conf: DNMT1 inhibition confirmation, single concentration. shares compounds with DNMT1 inh. 2,300 compounds, 8% hits. inhibition, % at 10 µM. DNMT1 molecular beacon HinP1I cleavage, fluorescence;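 active = average inhibition of at least 30% in the single-concentration confirmation test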
Beacon interf: beacon fluorescence artifact counter-screen; shares compounds with DNMT1 inh; DNMT1 molecular beacon spectral interference counterscreen, fluorescence 485/520; activation (fluorescence interference), % at 10 µM; 2,300 compounds, 1% hits;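 active = activation of at least 30% at 10 µM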;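 note: DNMT1 catalytic domain with a HinP1I cleavage step and a FAM/dabcyl DNA beacon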
Large screens that a line does not name were inactive (follow-up assays come after a bar, where shown).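 Rule for the calls, unless noted: active = inhibition of at least 30% at 20 µM; inactive = the rest.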

CCc1nc(NCc2cccs2)c2nnn(Cc3ccccc3)c2n1	DNMT1 inh 67 (no result: Scp1 inh) | DNMT1 inh conf inactive | Beacon interf inactive
COc1ccc(CN(C)C[C@@H]2Oc3ccc(NS(=O)(=O)c4ccc(Cl)cc4)cc3CC(=O)N([C@H](C)CO)C[C@@H]2C)cc1	none (no result: STEP block, DNMT1 inh, SUMO1 PPI mod, LMPTP inh, Scp1 inh)
O=C(CCCN1C(=O)/C(=C/c2ccco2)SC1=S)Nc1cccc(C(=O)O)c1	DNMT1 inh 86, SUMO1 PPI mod 50, Casp6 inh 55, Scp1 inh 51 | DNMT1 inh conf inactive | Beacon interf inactive
CCc1ccccc1NC(=O)COc1ccc2oc(-c3ccc(OC)cc3)cc(=O)c2c1	DNMT1 inh 68, Scp1 inh 74 | Scp-1 conf 59 | Scp-1 MG ctr inactive | Scp-1 Tm shift inactive | DNMT1 inh conf inactive | Beacon interf inactive
O=C(NCc1ccc(F)cc1)c1c2c(nc3ccccc13)CCC2	DNMT1 inh 57, Scp1 inh 52 | Scp-1 conf 60 | Scp-1 MG ctr inactive | Scp-1 Tm shift 12 | DNMT1 inh conf inactive | Beacon interf inactive
O=C(CO/N=C/c1ccc(OC(F)F)cc1)NCc1ccco1	none (no result: Casp6 inh)
COc1ccc(-c2cc(C(=O)N3CCOCC3)no2)cc1OC	none (no result: Casp6 inh)
CCOc1cc(/C=N/NC(=O)c2cc3c(ccc4ccccc43)o2)ccc1O	none
COc1cccc(-c2cnc3c(c2)C(=O)N([C@H](C)CO)C[C@@H](C)[C@H](CN(C)CC2CCCC2)O3)c1	none (no result: STEP block, DNMT1 inh, SUMO1 PPI mod, LMPTP inh, Scp1 inh)
Cc1ccc(NC(=O)CN2C(=O)N/C(=C/c3cc(C)n(-c4ccc(C(=O)O)cc4)c3C)C2=O)cc1	DNMT1 inh 67, Casp6 inh 54, Scp1 inh 63 | Scp-1 conf 54 | Scp-1 MG ctr inactive | Scp-1 Tm shift inactive | DNMT1 inh conf inactive | Beacon interf inactive
O=C(O)c1ccc(N2C(=O)c3cccc4c(C(=O)O)ccc(c34)C2=O)cc1	DNMT1 inh 91, Casp6 inh 53, Scp1 inh 72 | Scp-1 conf 45 | Scp-1 MG ctr inactive | Scp-1 Tm shift 12 | DNMT1 inh conf inactive | Beacon interf inactive
O=C(NCc1ccco1)c1c2c(nc3ccccc13)CCC2	DNMT1 inh 84, Scp1 inh 66 (no result: Casp6 inh) | Scp-1 conf 51 | Scp-1 MG ctr inactive | Scp-1 Tm shift 8.3 | DNMT1 inh conf inactive | Beacon interf inactive
COc1ccc2cc3c(N)nn(C(=O)c4ccc(Cl)c([N+](=O)[O-])c4)c3nc2c1	STEP block 89, DNMT1 inh 83, LMPTP inh 65, Scp1 inh 94 | Scp-1 conf 74 | Scp-1 MG ctr inactive | Scp-1 Tm shift 8.2 | DNMT1 inh conf inactive | Beacon interf inactive
C[C@H](CO)N1C[C@H](C)[C@H](CN(C)C(=O)Nc2ccc(C(F)(F)F)cc2)Oc2c(NC(=O)C3CCOCC3)cccc2C1=O	none (no result: STEP block, DNMT1 inh, SUMO1 PPI mod, LMPTP inh, Scp1 inh)
Clc1ccc(Cn2c(/C=C/c3ccco3)nc3ccccc32)cc1	none (no result: Casp6 inh)
CCOC(=O)CN1C(=O)S/C(=C/c2ccco2)C1=O	none
O=C(N/N=C/c1ccc(-c2ccccc2C(=O)O)o1)c1cccs1	DNMT1 inh 63, Scp1 inh 52 (no result: Casp6 inh) | Scp-1 conf 71 | Scp-1 MG ctr inactive | Scp-1 Tm shift 6.5 | DNMT1 inh conf inactive | Beacon interf inactive

Compound activity from PubChem.
